In ChEMBL document CHEMBL3797186, “Single Residue Substitutions That Confer Voltage-Gated Sodium Ion Channel Subtype Selectivity in the NaV1.7 Inhibitory Peptide GpTx-1” (J Med Chem, 2016):
pIC50: −log10 of the molar value. Positions of bridges follow the written chain, without caps; N, C: chain ends. Non-standard residues stand in square brackets, D forms with d. Residues, ends and D or L forms follow the SMILES beside them. 1Nal = N[C@@H](Cc1cccc2ccccc12)C(=O)O

Columns and labels:
Type in all cases: cell-based
[1] = molecular target: T1, Sodium channel protein type 5 subunit alpha (Homo sapiens, UniProt Q14524); assay: Inhibition of human Nav1.5 expressed in HEK293 cells assessed as inward peak current by ion-works quattro patch clamp electrophysiology method
T1 sequence (Q14524 whole entry): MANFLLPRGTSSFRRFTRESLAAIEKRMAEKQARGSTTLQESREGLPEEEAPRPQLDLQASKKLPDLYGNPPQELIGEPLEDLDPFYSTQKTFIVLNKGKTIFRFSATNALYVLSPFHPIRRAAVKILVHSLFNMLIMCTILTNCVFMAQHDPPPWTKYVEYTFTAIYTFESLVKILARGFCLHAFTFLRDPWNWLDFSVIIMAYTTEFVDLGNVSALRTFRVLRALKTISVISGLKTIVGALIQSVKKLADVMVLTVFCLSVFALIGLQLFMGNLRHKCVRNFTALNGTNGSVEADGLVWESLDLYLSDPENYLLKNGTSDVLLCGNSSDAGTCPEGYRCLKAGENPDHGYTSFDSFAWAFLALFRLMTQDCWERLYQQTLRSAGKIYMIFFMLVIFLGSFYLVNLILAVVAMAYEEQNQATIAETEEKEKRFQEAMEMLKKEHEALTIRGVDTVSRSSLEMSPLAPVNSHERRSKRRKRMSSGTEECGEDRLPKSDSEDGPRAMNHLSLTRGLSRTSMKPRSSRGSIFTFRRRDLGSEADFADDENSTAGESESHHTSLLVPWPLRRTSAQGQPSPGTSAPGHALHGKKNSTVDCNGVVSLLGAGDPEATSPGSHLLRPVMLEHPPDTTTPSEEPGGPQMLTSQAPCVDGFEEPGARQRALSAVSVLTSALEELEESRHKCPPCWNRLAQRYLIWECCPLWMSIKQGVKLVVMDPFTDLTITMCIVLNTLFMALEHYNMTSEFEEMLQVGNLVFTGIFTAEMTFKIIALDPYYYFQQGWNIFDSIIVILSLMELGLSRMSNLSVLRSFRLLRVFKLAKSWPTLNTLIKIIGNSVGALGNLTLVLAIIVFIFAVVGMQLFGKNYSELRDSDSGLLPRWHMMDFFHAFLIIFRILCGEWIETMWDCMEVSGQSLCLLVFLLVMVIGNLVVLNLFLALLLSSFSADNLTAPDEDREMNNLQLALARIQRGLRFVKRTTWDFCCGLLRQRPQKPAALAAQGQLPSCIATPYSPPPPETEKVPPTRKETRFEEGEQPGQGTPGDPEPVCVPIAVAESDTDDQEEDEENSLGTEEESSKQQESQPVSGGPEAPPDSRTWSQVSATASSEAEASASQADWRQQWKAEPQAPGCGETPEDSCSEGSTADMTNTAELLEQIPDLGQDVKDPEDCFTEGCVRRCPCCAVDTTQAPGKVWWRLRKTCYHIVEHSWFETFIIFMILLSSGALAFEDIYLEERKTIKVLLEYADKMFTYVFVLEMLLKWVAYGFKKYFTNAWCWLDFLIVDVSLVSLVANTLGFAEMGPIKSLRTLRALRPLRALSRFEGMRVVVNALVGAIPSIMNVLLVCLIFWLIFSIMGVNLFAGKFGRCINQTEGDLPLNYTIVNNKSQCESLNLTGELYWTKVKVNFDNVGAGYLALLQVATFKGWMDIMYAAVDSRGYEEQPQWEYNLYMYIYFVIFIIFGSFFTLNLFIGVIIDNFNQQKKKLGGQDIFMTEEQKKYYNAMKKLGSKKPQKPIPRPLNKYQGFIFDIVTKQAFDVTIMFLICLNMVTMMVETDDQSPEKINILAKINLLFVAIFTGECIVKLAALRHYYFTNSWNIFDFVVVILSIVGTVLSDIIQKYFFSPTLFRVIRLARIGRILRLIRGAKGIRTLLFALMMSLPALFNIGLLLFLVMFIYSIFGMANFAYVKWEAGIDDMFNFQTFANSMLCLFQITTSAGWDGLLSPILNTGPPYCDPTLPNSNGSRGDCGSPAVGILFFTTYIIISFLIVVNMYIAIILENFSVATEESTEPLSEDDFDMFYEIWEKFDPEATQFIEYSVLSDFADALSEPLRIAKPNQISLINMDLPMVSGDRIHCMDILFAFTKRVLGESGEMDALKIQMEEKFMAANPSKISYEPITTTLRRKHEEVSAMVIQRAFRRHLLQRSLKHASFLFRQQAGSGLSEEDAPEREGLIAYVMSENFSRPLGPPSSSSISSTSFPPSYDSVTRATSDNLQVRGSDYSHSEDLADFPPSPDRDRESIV
Outline: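 Stable HEK293 line expressing human NaV1.5, recorded by population patch clamp on the IonWorks Quattro.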

[2] = molecular target: T1, Sodium channel protein type 5 subunit alpha; assay: Inhibition of human Nav1.5 expressed in HEK293 cells by whole cell patch clamp electrophysiology method
Outline: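 Stable HEK293 line expressing human NaV1.5, recorded on the PatchXpress 7000A. Percent inhibition versus concentration was pooled from at least 10 cells, with two to three points per concentration. The pooled set was fitted with a four-parameter Hill equation to give a single IC50 curve.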

[3] = molecular target: Sodium channel protein type 9 subunit alpha (Homo sapiens, UniProt Q15858); assay: Inhibition of human Nav1.7 expressed in HEK293 cells assessed as inward peak current by ion-works quattro patch clamp electrophysiology method
Chain of Sodium channel protein type 9 subunit alpha (Q15858 whole entry): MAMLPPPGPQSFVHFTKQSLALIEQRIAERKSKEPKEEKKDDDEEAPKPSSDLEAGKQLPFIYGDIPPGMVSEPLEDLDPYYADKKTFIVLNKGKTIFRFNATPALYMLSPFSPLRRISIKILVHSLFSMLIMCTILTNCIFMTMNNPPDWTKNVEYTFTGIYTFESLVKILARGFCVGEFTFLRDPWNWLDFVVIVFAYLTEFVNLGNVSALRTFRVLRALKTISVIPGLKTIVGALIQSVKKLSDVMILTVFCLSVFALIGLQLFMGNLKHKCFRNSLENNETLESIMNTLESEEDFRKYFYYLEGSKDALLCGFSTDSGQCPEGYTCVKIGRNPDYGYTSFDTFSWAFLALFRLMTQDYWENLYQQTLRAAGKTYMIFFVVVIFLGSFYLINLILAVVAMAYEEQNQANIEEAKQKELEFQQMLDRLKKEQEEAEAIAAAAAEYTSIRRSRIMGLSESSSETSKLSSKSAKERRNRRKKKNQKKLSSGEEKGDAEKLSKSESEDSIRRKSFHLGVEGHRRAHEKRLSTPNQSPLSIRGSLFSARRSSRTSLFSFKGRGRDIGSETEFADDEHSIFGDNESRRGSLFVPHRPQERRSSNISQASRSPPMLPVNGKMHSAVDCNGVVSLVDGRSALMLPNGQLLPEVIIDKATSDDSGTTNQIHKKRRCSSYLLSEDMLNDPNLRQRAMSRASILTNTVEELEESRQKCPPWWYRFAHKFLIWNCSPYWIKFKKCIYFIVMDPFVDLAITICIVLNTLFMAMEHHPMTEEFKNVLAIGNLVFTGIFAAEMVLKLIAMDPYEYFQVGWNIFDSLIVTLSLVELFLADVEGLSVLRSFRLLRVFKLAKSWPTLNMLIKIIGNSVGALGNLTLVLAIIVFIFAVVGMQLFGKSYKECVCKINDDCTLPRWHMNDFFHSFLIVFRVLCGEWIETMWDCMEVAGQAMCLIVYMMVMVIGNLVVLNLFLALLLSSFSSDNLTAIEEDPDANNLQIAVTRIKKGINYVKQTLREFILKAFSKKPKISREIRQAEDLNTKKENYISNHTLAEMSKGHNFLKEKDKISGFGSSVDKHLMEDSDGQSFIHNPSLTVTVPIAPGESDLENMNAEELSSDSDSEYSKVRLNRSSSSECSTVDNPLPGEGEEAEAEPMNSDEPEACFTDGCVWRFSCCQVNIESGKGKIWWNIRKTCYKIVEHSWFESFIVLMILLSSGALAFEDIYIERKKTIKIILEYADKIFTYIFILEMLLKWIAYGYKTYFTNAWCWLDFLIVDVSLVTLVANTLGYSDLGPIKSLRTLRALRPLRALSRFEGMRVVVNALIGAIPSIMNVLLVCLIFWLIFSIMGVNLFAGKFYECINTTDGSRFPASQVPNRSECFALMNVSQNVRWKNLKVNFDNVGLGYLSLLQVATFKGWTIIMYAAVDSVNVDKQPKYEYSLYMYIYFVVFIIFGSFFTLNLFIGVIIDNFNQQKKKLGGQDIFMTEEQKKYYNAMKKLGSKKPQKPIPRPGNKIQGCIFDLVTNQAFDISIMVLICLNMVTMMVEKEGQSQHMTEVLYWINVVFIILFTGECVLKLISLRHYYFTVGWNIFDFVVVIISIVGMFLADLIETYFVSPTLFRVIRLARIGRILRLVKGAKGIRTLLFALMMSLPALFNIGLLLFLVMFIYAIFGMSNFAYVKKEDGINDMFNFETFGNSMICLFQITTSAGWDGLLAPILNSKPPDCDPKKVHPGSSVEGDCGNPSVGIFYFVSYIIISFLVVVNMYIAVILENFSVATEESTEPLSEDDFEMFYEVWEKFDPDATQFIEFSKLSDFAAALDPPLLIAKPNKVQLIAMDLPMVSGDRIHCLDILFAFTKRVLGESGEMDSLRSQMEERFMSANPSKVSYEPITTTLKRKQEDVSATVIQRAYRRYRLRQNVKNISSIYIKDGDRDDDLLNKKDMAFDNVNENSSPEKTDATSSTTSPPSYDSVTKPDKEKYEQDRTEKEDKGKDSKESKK

Row | SMILES | pIC50 [1] | pIC50 [2] | pIC50 [3]
1 | CC[C@H](C)[C@@H]1NC(=O)[C@@H]2CSSC[C@@H]3NC(=O)[C@H](C(C)C)NC(=O)[C@H](CC(C)C)NC(=O)[C@H](CC(N)=O)NC(=O)[C@@H]4CCCN4C(=O)[C@H](CCCNC(=N)N)NC(=O)[C@H](CSSC[C@H](NC(=O)[C@@H](N)CC(=O)O)C(=O)N[C@@H](CC(C)C)C(=O)NCC(=O)N[C@@H](Cc4ccccc4)C(=O)N[C@@H](CCSC)C(=O)N[C@@H](CCCNC(=N)N)C(=O)N[C@@H](CCCCN)C(=O)N2)NC(=O)[C@H](CSSC[C@@H](C(=O)N[C@@H](CCCCN)C(=O)N[C@@H](Cc2cccc4ccccc24)C(=O)N[C@H](C(=O)N[C@@H](Cc2ccccc2)C(N)=O)C(C)C)NC(=O)[C@H](Cc2c[nH]c4ccccc24)NC(=O)[C@H](CCCCN)NC(=O)[C@H](Cc2cnc[nH]2)NC(=O)[C@H]([C@@H](C)O)NC(=O)[C@H](CCCNC(=N)N)NC(=O)[C@H](CO)NC3=O)NC(=O)[C@H](CCCCN)NC(=O)[C@H](CC(=O)O)NC(=O)[C@H](CC(N)=O)NC(=O)[C@H](CC(=O)O)NC(=O)[C@@H]2CCCN2C1=O (H-DCLGFMRKCIPDNDKCCRPNLVCSRTHKWCK[1Nal]VF-NH2; disulfide 2-17, 9-23, 16-30) | 5.46 | 6.00 | 8.05
2 | CC[C@H](C)[C@@H]1NC(=O)[C@@H]2CSSC[C@@H]3NC(=O)[C@H](C(C)C)NC(=O)[C@H](CC(C)C)NC(=O)[C@H](CC(N)=O)NC(=O)[C@@H]4CCCN4C(=O)[C@H](CCCNC(=N)N)NC(=O)[C@H](CSSC[C@H](NC(=O)[C@@H](N)CC(=O)O)C(=O)N[C@@H](CC(C)C)C(=O)NCC(=O)N[C@@H](Cc4ccccc4)C(=O)N[C@@H](CCSC)C(=O)N[C@@H](CCCNC(=N)N)C(=O)N[C@@H](CCCCN)C(=O)N2)NC(=O)[C@H](CSSC[C@@H](C(=O)N[C@@H](CCCCN)C(=O)N[C@@H](Cc2ccc(O)cc2)C(=O)N[C@H](C(=O)N[C@@H](Cc2ccccc2)C(N)=O)C(C)C)NC(=O)[C@H](Cc2c[nH]c4ccccc24)NC(=O)[C@H](CCC(N)=O)NC(=O)[C@H](Cc2cnc[nH]2)NC(=O)[C@H]([C@@H](C)O)NC(=O)[C@H](CCCNC(=N)N)NC(=O)[C@H](CO)NC3=O)NC(=O)[C@H](CCCCN)NC(=O)[C@H](CC(=O)O)NC(=O)[C@H](CC(N)=O)NC(=O)[C@H](CC(=O)O)NC(=O)[C@@H]2CCCN2C1=O (H-DCLGFMRKCIPDNDKCCRPNLVCSRTHQWCKYVF-NH2; disulfide 2-17, 9-23, 16-30) | – | < 5.00 | 6.70
3 | CC[C@H](C)[C@@H]1NC(=O)[C@@H]2CSSC[C@@H]3NC(=O)[C@H](C(C)C)NC(=O)[C@H](CC(C)C)NC(=O)[C@H](CC(N)=O)NC(=O)[C@@H]4CCCN4C(=O)[C@H](CCCNC(=N)N)NC(=O)[C@H](CSSC[C@H](NC(=O)[C@@H](N)CC(=O)O)C(=O)N[C@@H](CC(C)C)C(=O)NCC(=O)N[C@@H](Cc4ccccc4)C(=O)N[C@@H](CCSC)C(=O)N[C@@H](CCCNC(=N)N)C(=O)N[C@@H](CCCCN)C(=O)N2)NC(=O)[C@H](CSSC[C@@H](C(=O)N[C@@H](CCCCN)C(=O)N[C@@H](Cc2ccc(O)cc2)C(=O)N[C@H](C(=O)N[C@@H](Cc2ccccc2)C(N)=O)C(C)C)NC(=O)[C@H](Cc2c[nH]c4ccccc24)NC(=O)[C@H](CCCCN)NC(=O)[C@H](Cc2c[nH]cn2)NC(=O)[C@H]([C@@H](C)O)NC(=O)[C@H](CCCNC(=N)N)NC(=O)[C@H](CO)NC3=O)NC(=O)[C@H](CCCCN)NC(=O)[C@H](CC(=O)O)NC(=O)[C@H](Cc2cccc3ccccc23)NC(=O)[C@H](CC(=O)O)NC(=O)[C@@H]2CCCN2C1=O (H-DCLGFMRKCIPD[1Nal]DKCCRPNLVCSRTHKWCKYVF-NH2; disulfide 2-17, 9-23, 16-30) | < 5.30 | 5.11 | 6.89
4 | CC[C@H](C)[C@@H]1NC(=O)[C@@H]2CSSC[C@@H]3NC(=O)[C@H](C(C)C)NC(=O)[C@H](CC(C)C)NC(=O)[C@H](CC(N)=O)NC(=O)[C@@H]4CCCN4C(=O)[C@H](CCCNC(=N)N)NC(=O)[C@H](CSSC[C@H](NC(=O)[C@@H](N)CC(=O)O)C(=O)N[C@@H](CC(C)C)C(=O)N[C@@H](CCCNC(=N)N)C(=O)N[C@@H](Cc4ccccc4)C(=O)N[C@@H](CCSC)C(=O)N[C@@H](CCCNC(=N)N)C(=O)N[C@@H](CCCCN)C(=O)N2)NC(=O)[C@H](CSSC[C@@H](C(=O)N[C@@H](CCCCN)C(=O)N[C@@H](Cc2ccc(O)cc2)C(=O)N[C@H](C(=O)N[C@@H](Cc2ccccc2)C(N)=O)C(C)C)NC(=O)[C@H](Cc2c[nH]c4ccccc24)NC(=O)[C@H](CCCCN)NC(=O)[C@H](Cc2cnc[nH]2)NC(=O)[C@H]([C@@H](C)O)NC(=O)[C@H](CCCNC(=N)N)NC(=O)[C@H](CO)NC3=O)NC(=O)[C@H](CCCCN)NC(=O)[C@H](CC(=O)O)NC(=O)[C@H](CC(N)=O)NC(=O)[C@H](CC(=O)O)NC(=O)[C@@H]2CCCN2C1=O (H-DCLRFMRKCIPDNDKCCRPNLVCSRTHKWCKYVF-NH2; disulfide 2-17, 9-23, 16-30) | < 5.30 | 5.35 | 6.64
5 | CC[C@H](C)[C@@H]1NC(=O)[C@@H]2CSSC[C@@H]3NC(=O)[C@H](C(C)C)NC(=O)[C@H](CC(C)C)NC(=O)[C@H](CC(N)=O)NC(=O)[C@@H]4CCCN4C(=O)[C@H](CCCNC(=N)N)NC(=O)[C@H](CSSC[C@H](NC(=O)[C@@H](N)CC(=O)O)C(=O)N[C@@H](CC(C)C)C(=O)NCC(=O)N[C@@H](Cc4ccccc4)C(=O)N[C@@H](CCSC)C(=O)N[C@@H](CCCNC(=N)N)C(=O)N[C@@H](CCCCN)C(=O)N2)NC(=O)[C@H](CSSC[C@@H](C(=O)N[C@@H](CCCCN)C(=O)N[C@@H](Cc2ccc(O)cc2)C(=O)N[C@H](C(=O)N[C@@H](Cc2ccccc2)C(N)=O)C(C)C)NC(=O)[C@H](Cc2cccc4ccccc24)NC(=O)[C@H](CCCCN)NC(=O)[C@H](Cc2cnc[nH]2)NC(=O)[C@H]([C@@H](C)O)NC(=O)[C@H](CCCNC(=N)N)NC(=O)[C@H](CO)NC3=O)NC(=O)[C@H](CCCCN)NC(=O)[C@H](CC(=O)O)NC(=O)[C@H](CC(N)=O)NC(=O)[C@H](CC(=O)O)NC(=O)[C@@H]2CCCN2C1=O (H-DCLGFMRKCIPDNDKCCRPNLVCSRTHK[1Nal]CKYVF-NH2; disulfide 2-17, 9-23, 16-30) | < 5.30 | < 5.00 | –
6 | CC[C@H](C)[C@@H]1NC(=O)[C@@H]2CSSC[C@@H]3NC(=O)[C@H](C(C)C)NC(=O)[C@H](CC(C)C)NC(=O)[C@H](CC(N)=O)NC(=O)[C@@H]4CCCN4C(=O)[C@H](CCCNC(=N)N)NC(=O)[C@H](CSSC[C@H](NC(=O)[C@@H](N)CC(=O)O)C(=O)N[C@@H](CC(C)C)C(=O)N[C@@H](CCCCN)C(=O)N[C@@H](Cc4ccccc4)C(=O)N[C@@H](CCSC)C(=O)N[C@@H](CCCNC(=N)N)C(=O)N[C@@H](CCCCN)C(=O)N2)NC(=O)[C@H](CSSC[C@@H](C(=O)N[C@@H](CCCCN)C(=O)N[C@@H](Cc2ccc(O)cc2)C(=O)N[C@H](C(=O)N[C@@H](Cc2ccccc2)C(N)=O)C(C)C)NC(=O)[C@H](Cc2c[nH]c4ccccc24)NC(=O)[C@H](CCCCN)NC(=O)[C@H](Cc2cnc[nH]2)NC(=O)[C@H]([C@@H](C)O)NC(=O)[C@H](CCCNC(=N)N)NC(=O)[C@H](CO)NC3=O)NC(=O)[C@H](CCCCN)NC(=O)[C@H](CC(=O)O)NC(=O)[C@H](CC(N)=O)NC(=O)[C@H](CC(=O)O)NC(=O)[C@@H]2CCCN2C1=O (H-DCLKFMRKCIPDNDKCCRPNLVCSRTHKWCKYVF-NH2; disulfide 2-17, 9-23, 16-30) | < 5.30 | 5.00 | 6.68
